“And” between values parts separate entries of the source, which are not always exact repeats. Equal values may be shown once. Read-outs that look alike come from different tables or passages of the source.
What was measured:
[1] = 684 nmol (320 μg) cecal infusion after bowel cleansing; cited from earlier work
[2] = Apparent absorption across the colon calculated with one-compartment model; format: in vivo, human
Method in brief: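 Enteric-coated caplet with about 12.6% coating mass gain. The absorbed mass was estimated from plasma labeled 5-methyltetrahydrofolate concentration using a three-equation, one-compartment model of small-intestinal folate absorption. Volume of distribution was taken as 387 mL/kg body weight. t_lag, the time plasma enrichment stayed at baseline, was set at 1 h. Plasma was sampled hourly after pyloric passage until 2000, then at 24 and 48 h.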

[3] = format: in vivo, human
Method in brief: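 Given after a ≥4-wk washout as an IV injection in 1.35 mL sterile saline (pH 7.0, 74 μg folate/mL). Blood was drawn from the opposite arm at 15 min, then every 30 min for 4 h. Plasma M+5/M+0 molar ratios were measured by LC-MS/MS. Amounts were converted to nmol/person from baseline microbiological plasma folate, blood volume and packed cell volume. Half-life came from a one-phase exponential fit to the descending plasma curve.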

[4] = cited from earlier work
[5] = format: in vivo, human; settings: caplet 855 nmol oral
[6] = model parameter; cited from earlier work
[7] = iv 214 nmol, individual subjects A-I

Apparent absorption across the colon of the 855-nmol dose ([2]; caplet, one-compartment model, mean, excludes 2 subjects without plasma response) | bioavailability ([2]; human, plasma, oral, 855 nmol) [%] | 5-formyltetrahydrofolate Cmax (labeled, plasma) ([3]; iv 214 nmol, mean ± SEM, n = 9) [nmol] | Plasma enrichment with [13C5]5-formyltetrahydrofolate ([3]; plasma samples collected immediately after iv injection, mean ± SEM) [%] | Detection of [13C5]5-formyltetrahydrofolate (parent) in plasma after caplet ([5]; any subject) | SMILES | Rate of folate absorption after bolus infusion directly into the cecum [1] [nmol/h] | 5-formyltetrahydrofolate Cmax (labeled, plasma) [3, 7] | 5-methyltetrahydrofolate Cmax (labeled metabolite, plasma) [3, 7] | Apparent absorption in the small intestine ([4]; 500-nmol orally administered test dose) | Rate of folate absorption across the small intestine ([4]; oral bolus 421–569 nmol, estimated from published data) | Cmax of [13C5]5-methyltetrahydrofolate in plasma ([5]; individual subjects A-F) | Apparent volume of distribution (V) [6] [mL/kg body weight]
46% and 46.2 ± 16.5% | 34.7 ± 14.3 | 13.5 ± 1.6 | 11.6 ± 1.5 | did not detect | Nc1nc2c(c(=O)[nH]1)N(C=O)C(CNc1ccc(C(=O)N[C@@H](CCC(=O)O)C(=O)O)cc1)CN2 (stereo partly drawn) [[^13C5]5-formyltetrahydrofolate, [glutamyl-^13C5]-[6S]-5-formyltetrahydrofolic acid] | 0.6 ± 0.02 | 20.0 nmol and 10.2 nmol and 20.3 nmol and 7.1 nmol and 15.9 nmol and 14.1 nmol and 7.5 nmol and 10.9 nmol and 15.2 nmol | 6.8 nmol and 6.6 nmol and 10.2 nmol and 3.1 nmol and 7.8 nmol and 10.0 nmol and 5.0 nmol and 6.0 nmol and 5.8 nmol | 38 ± 6% and 38% | ~ 34 nmol/h | 0.5 nmol and 2.0 nmol and 3.7 nmol and 4.0 nmol and 1.6 nmol | –
– | – | – | – | – | Nc1nc2ncc(CNc3ccc(C(=O)N[C@@H](CCC(=O)O)C(=O)O)cc3)nc2c(=O)[nH]1 [folate] | – | – | – | – | – | – | 387
